# Source: PubChem BioAssay
# This is a sample that favours compounds with a hit; in the whole collection about 3.3% have one here.
# Xi reactivation – activators of inactive X chromosome reactivation, primary screen, imaging, XiGFP fibroblasts, GFP high-content imaging, set 2. 360,000 tested, 0.055% active. AID 743238, 2013. XiGFP mouse fibroblasts, % GFP-positive cells imaging, 3 d; cells co-treated with 5-aza-dC sensitizer; scaled so ellipticine positive control = 100%. activation, % at 7.58 µM;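 active = mean normalized replicate activation at least 10% and every replicate at or above 10%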;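 also: 0% = median of on-plate neutral control wells and 100% = ellipticine 6 µM median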
#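 System: 68-5-11 XiGFP fibroblast line; Timing: 3 days compound exposure; Compound dosing: one concentration, pinned; Benchmarks: positive control ellipticine, 6 µM final; Buffer or medium: DMEM containing 5-aza-dC.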
# PglD DTNB – C. jejuni PglD acetyltransferase inhibitors, primary screen, biochemical, DTNB colorimetric, single point. UDP-N-acetylbacillosamine N-acetyltransferase PglD (Campylobacter jejuni). purified PglD enzyme, DTNB colorimetric CoA detection. 360,000 tested, 0.098% active. inhibition, % at 12.5 µM. AID 602405, 2012; in the data active = inhibition above about 16%, passing the limit was not always enough
# E-sel inducer – E-selectin induction in HUVECs, primary screen, imaging, HUVEC, immunofluorescence imaging, single point; P16581; normalized: neutral wells 0, TNF-alpha wells 100; activation, % at 7.58 µM; 260,000 tested, 0.37% active;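 active = mean E-selectin-positive cell signal at least 10% of the positive control, reached in at least 60% of replicates, without over 20% cell loss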
# Target sequence (P16581 whole entry, looked up): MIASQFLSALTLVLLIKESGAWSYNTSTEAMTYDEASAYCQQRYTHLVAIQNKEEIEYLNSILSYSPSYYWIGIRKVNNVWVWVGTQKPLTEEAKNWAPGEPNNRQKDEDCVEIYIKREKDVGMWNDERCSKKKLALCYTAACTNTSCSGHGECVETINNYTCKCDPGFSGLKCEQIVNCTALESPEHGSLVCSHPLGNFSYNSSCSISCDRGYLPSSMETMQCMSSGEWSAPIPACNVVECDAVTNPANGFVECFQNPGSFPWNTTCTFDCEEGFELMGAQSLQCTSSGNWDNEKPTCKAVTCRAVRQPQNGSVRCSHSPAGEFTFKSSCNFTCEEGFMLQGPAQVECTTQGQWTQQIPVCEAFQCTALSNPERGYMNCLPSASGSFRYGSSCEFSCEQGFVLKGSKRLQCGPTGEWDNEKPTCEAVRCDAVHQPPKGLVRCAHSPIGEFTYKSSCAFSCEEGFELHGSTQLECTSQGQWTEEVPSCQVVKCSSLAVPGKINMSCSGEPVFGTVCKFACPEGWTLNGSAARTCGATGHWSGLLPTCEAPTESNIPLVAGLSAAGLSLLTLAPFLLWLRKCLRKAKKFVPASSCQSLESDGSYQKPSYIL
#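 assay system = HUVEC, human umbilical vein endothelial cells | input = 3,000 HUVEC seeded per well | medium = EGM-2 growth medium on 0.1% gelatin-coated wells | dosing = one compound dose added by pin transfer | signal = immunofluorescence imaging | read-out basis = % PE-positive cells | control set = TNF-alpha, DMSO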
# DENV2 CPE – inhibitors of DENV2 cytopathic effect, primary screen, cell-based, plate reader, single concentration | DENV2-infected cells, cytopathic effect rescue | CPE inhibition, % at 9.99 µM | 350,000 tested, 1.7% active; in the data active = CPE inhibition above about 20%, passing the limit was not always enough; tested in BHK-21 cells;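 also: 0% = median of neutral control wells and 100% = median of positive control wells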
# Statin myotox sup – suppressors of statin myotoxicity in C2C12 myotubes, primary screen, cell-based, single point, plate reader; 330,000 tested, 0.78% active; C2C12 myotubes + simvastatin, ATP luminescence, 48 h; scaled: DMSO 0, geranylgeraniol control 100; AID 602340, 2012; rescue of ATP level, % at 7.49 µM;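 active = mean ATP rescue above about 67%, or every replicate alone reaching that limit, limit read from the data, passing the limit was not always enough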;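 also: myotubes were challenged with 10 µM simvastatin during compound exposure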
# FGF22 binding – binders of human FGF22 protein, primary screen, FGF22 synaptogenesis inhibitor project, biophysical, thermal shift, single point; Fibroblast growth factor 22 (Homo sapiens), Q9HCT0; recombinant FGF22 thermal shift, SYPRO orange fluorescence; percent of sucrose octasulfate shift, DMSO zero; activity (Tm shift, normalised), % at 9.99 µM; 340,000 tested, 1.5% active; AID 651658, 2012;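 active = mean Tm shift, scaled 0 neutral to 100 positive control, at about 1.3% or above, every replicate too, limit read from the data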
# * = called active by the depositor; ? = inconclusive; . = no result given; ! = a repeat was not active.
SMILES,Xi reactivation,PglD DTNB,E-sel inducer,DENV2 CPE,Statin myotox sup,FGF22 binding
Nc1[nH]c(C(=O)c2ccc(Br)cc2)c(-c2ccc(Br)cc2)c1C(=O)NCc1ccc(-c2ccccc2)cc1,0,.,0,2,.,.
C/C=C/c1ccc([C@@H]2[C@H](C#N)N(C(=O)NC3CCCCC3)[C@H]2CO)cc1,0,4,0,77*,2,1
O=C(c1cccc(F)c1)N1CCCCN2[C@H](CO)[C@@H](c3ccc(-c4ccc(F)cc4)cc3)[C@@H]2C1,.,-1,.,-4,.,0
CCOC(=O)[C@H]1[C@H]2COc3ccc(Cl)cc3[C@@H]2N2C(=O)c3cc(Cl)ccc3NC(=O)[C@@]12C,0,0,0,-14,3,0
COc1ccc(NC(=O)N(C)C[C@@H]2OCCCC[C@@H](C)Oc3ccc(NS(=O)(=O)c4ccc(C)cc4)cc3C(=O)N([C@H](C)CO)C[C@H]2C)cc1,0,7,.,-5,.,.
Cc1ccc(CC(=O)NCc2cccnc2)cc1,0,.,.,-5,.,44*
C[C@@H]1CN([C@H](C)CO)S(=O)(=O)c2ccc(-c3ccccc3)cc2O[C@H]1CN(C)C(=O)Nc1ccccc1F,3,-2,0,-10,-93,0
O=C(O)C1CCCCC1C(=O)Nc1ccccn1 (stereo not given),.,4,.,.,105*,.
C[C@@H]1CN([C@@H](C)CO)C(=O)c2cc(NC(=O)Nc3ccccc3)ccc2O[C@@H]1CN(C)S(=O)(=O)c1ccccc1,0,-1,0,11,-34,0
C/C=C/c1cnc2c(c1)C(=O)N([C@@H](C)CO)C[C@@H](C)[C@@H](CN(C)C(=O)C1CCCCC1)O2,-1,-1,0,8,24,0
C=CCNC(=O)[C@H]1[C@@H]2C(=O)O[C@@H](c3ccccc3)[C@@H](c3ccccc3)N2[C@@H](c2ccc(O)cc2)[C@]12C(=O)N(C(=O)OCCOC)c1ccc(C#Cc3ccc(OC)cc3)cc12,.,2,.,11,.,0
COCC(C)n1c(C)cc(C(=O)COC(=O)/C=C/c2cccc(F)c2)c1C (stereo not given),0,-2,.,-5,12,43*
Cc1n[nH]c(C)c1CCCCOc1ccccc1,0,3,.,.,.,44*
O=C(C[C@@H]1C=C[C@H](NC(=O)c2ccccc2)[C@@H](CO)O1)NCc1ccncn1,0,-3,1,-2,-6,0
Cc1noc(C)c1S(=O)(=O)Nc1ccc2c(c1)C(=O)N([C@@H](C)CO)C[C@H](C)[C@@H](CN(C)C(=O)Nc1ccc(C(F)(F)F)cc1)OCCCC[C@H](C)O2,-1,2,0,13,.,0
CN1CCN(C(=O)C[C@@H]2C[C@H]3c4cc(NC(=O)Nc5ccc(C(F)(F)F)cc5)ccc4O[C@H]3[C@H](CO)O2)CC1,0,3,0,1,-1,-1
COc1cccc(-c2ccc([C@H]3[C@@H](CO)N4CCCCN(C(=O)c5ccc(F)cc5)C[C@H]34)cc2)c1,0,4,0,43*,41,1
Cc1ccc(S(=O)(=O)Nc2ccc3c(c2)C(=O)N([C@@H](C)CO)C[C@@H](C)[C@H](CN(C)Cc2ccc(Cl)c(Cl)c2)O3)cc1,-1,0,0,-13,95*,-1
O=S(=O)(O)c1ccc(NN=Cc2ccccc2O)cc1,0,0,1,11,3,44*
N#C[C@@H]1N[C@@H](CO)[C@H]1c1ccc(-c2cccc(F)c2)cc1,0,1,0,3,0,0
O=C(C[C@@H]1CC[C@@H](NC(=O)c2ccc(F)cc2)[C@H](CO)O1)NCc1ccncn1,0,-2,0,-3,19,0
CCc1cccc(NC(=O)c2cc(S(=O)(=O)N3CCCCC3)ccc2N2CCOCC2)c1,0,-2,1,6,-3,43*
CN1[C@@H]2Cn3c(ccc(C4=CCCC4)c3=O)[C@H]1[C@@H](C(=O)N1CCCCC1)[C@@H]2CO,0,2,0,110*,9,0
COc1ccc(S(=O)(=O)Nc2ccc3c(c2)C(=O)N([C@H](C)CO)C[C@H](C)[C@@H](CN(C)C)O3)cc1,-1,-2,-4,69*,16,0
COc1ccc(S(=O)(=O)N(C)C[C@H]2OCCCC[C@H](C)Oc3ccc(NC(=O)NC4CCCCC4)cc3C(=O)N([C@H](C)CO)C[C@H]2C)cc1,0,2,.,-8,.,1
SMILES,Xi reactivation,PglD DTNB,E-sel inducer,DENV2 CPE,Statin myotox sup,FGF22 binding
Nc1nc2c(s1)C(=O)CCC2,.,-1,.,.,91*,.
Cc1noc(C)c1NC(=O)Nc1cccc2c1O[C@H](CN(C)Cc1ccncc1)[C@H](C)CN([C@H](C)CO)C2=O,0,10,.,-1,-19,0
CN(CC(=O)Nc1cccc(F)c1)C(=O)CNS(=O)(=O)c1ccc(N(C)C)c([N+](=O)[O-])c1,0,.,-1,89*,.,0
CCCc1cc(C(=O)OC)c(NC(=O)CCC(=O)O)s1,0,.,0,5,.,43*
C[C@@H]1CN([C@H](C)CO)C(=O)c2cc(C#Cc3ccc(F)cc3)cnc2O[C@H]1CN(C)S(C)(=O)=O,-1,2,0,-6,7,0
CCC(=O)N(C)C[C@@H]1Oc2cc(C#CC(C)(C)O)ccc2S(=O)(=O)N([C@H](C)CO)C[C@H]1C,-1,-7,1,-4,-9,0
O=C(NCCN1CCCC1)[C@H]1[C@H](CO)[C@H]2Cn3c(cccc3=O)[C@@H]1N2C(=O)NC1CCCC1,0,.,0,23*,.,.
CCOc1cc(/C=N/NC(=O)c2cccnc2)ccc1OCC(N)=O,0,.,-1,11,.,0
CCNC(=O)C[C@@H]1CC[C@@H]2[C@@H](COc3ccc(NS(C)(=O)=O)cc3C(=O)N2C)O1,0,0,0,?,4,0
CCCC(=O)Nc1ccc2c(c1)C(=O)N(C)[C@@H]1CC[C@@H](CC(=O)NCc3ccccc3F)O[C@H]1CO2,0,1,0,-2,-3,0
COc1cc(O)c(C(CC(=O)N2CCCC(C)C2)c2cc(OC)c(OC)c(OC)c2)c(OC)c1 (stereo not given),0,-6,0,62*,5,0
O=C1CN(C(=O)COC(=O)C23CC4CC(CC(O)(C4)C2)C3)c2ccccc2N1,.,-1,0,.,4,.
C[C@H](CO)N1C[C@H](C)[C@@H](CN(C)Cc2cccc(F)c2)Oc2cc(-c3ccc(F)cc3)ccc2S1(=O)=O,-1,.,0,.,-68,.
COc1ccc(S(=O)(=O)N(C)C[C@H]2Oc3c(NC(=O)NC4CCCCC4)cccc3C(=O)N([C@H](C)CO)C[C@@H]2C)cc1,-1,4,0,70*!,23,0
CCOc1ccc(CN2CCN(Cc3nc(C(C)C)cs3)CC2CCO)cc1 (stereo not given),0,.,.,1,.,43*
C[C@H]1CN([C@@H](C)CO)C(=O)c2cc(-c3ccc(F)cc3)cnc2O[C@H]1CN(C)Cc1cncnc1,-1,2,1,13,3,0
